Test results from ChEMBL document CHEMBL1165965, “Synthesis and structure-activity relationships of 1,2,3,4-tetrahydropyrido[2,3-b]pyrazines as potent and selective inhibitors of the anaplastic lymphoma kinase” (Bioorg Med Chem, 2010).

How the values were obtained:
[1] = molecular target: T1, Inhibitor of nuclear factor kappa-B kinase subunit alpha (Homo sapiens) (UniProt O15111); test: Inhibition of IKK-alpha at 1 uM
T1 sequence (whole entry): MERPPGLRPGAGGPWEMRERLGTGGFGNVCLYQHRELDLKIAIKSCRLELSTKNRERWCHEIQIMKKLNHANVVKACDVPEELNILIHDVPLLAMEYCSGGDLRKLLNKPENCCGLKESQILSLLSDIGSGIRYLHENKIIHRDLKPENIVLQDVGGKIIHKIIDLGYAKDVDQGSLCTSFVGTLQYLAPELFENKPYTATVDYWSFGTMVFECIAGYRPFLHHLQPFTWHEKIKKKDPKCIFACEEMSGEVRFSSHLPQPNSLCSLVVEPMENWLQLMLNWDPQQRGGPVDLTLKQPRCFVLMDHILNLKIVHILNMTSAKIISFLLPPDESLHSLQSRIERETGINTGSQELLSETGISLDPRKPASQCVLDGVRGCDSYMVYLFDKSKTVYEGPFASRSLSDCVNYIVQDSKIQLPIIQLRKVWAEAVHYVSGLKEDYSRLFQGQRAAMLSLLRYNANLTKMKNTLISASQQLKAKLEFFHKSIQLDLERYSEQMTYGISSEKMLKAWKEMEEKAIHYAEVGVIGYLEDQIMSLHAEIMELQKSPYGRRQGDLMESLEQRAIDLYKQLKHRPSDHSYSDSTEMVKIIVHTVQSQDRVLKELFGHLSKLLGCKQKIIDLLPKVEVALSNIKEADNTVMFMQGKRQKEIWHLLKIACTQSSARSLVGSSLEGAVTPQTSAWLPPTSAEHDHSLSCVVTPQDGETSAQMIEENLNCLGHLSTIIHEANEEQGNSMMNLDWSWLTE

[2] = molecular target: Mitogen-activated protein kinase 8 (Homo sapiens) (UniProt P45983); test: Inhibition of JNK1 at 1 uM
Summary of the method: (§1)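 Single-concentration screen on the Ambit KINOMEscan platform, run against a panel of 250–400 kinases. Per-kinase inhibition was also summarized as S(90), the fraction of kinases inhibited by more than 90%.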

[3] = molecular target: T2, Muscle, skeletal receptor tyrosine-protein kinase (Homo sapiens) (UniProt O15146); test: Inhibition of MUSK at 1 uM
T2 sequence (whole entry): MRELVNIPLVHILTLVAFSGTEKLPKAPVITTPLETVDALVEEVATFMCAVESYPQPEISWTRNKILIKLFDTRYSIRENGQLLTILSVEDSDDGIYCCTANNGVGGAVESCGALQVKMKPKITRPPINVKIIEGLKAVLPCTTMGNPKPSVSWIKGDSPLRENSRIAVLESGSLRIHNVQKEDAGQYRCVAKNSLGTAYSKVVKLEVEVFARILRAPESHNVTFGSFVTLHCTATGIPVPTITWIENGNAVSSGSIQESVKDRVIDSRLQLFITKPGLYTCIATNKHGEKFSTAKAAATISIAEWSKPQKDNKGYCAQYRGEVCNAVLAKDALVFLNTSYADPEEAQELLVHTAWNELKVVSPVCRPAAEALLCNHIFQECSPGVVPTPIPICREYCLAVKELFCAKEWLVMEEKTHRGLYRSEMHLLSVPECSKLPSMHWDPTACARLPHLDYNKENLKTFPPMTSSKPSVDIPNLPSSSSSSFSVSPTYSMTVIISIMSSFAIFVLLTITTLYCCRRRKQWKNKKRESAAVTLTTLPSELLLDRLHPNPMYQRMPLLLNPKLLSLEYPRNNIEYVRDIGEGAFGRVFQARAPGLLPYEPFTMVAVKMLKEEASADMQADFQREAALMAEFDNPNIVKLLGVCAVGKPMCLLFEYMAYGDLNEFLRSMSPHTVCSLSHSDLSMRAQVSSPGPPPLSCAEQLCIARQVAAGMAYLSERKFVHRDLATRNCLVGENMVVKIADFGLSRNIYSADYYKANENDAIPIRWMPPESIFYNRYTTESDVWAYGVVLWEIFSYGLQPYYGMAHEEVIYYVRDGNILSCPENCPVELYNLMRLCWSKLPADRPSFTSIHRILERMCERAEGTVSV

[4] = molecular target: Serine/threonine-protein kinase PAK 4 (Homo sapiens) (UniProt O96013); test: Inhibition of PAK4 at 1 uM
[5] = molecular target: Cyclin-dependent kinase 17 (Homo sapiens) (UniProt Q00537); test: Inhibition of PCTK2 at 1 uM
[6] = molecular target: Ribosomal protein S6 kinase alpha-6 (Homo sapiens) (UniProt Q9UK32); test: Inhibition of RPS6KA6 N-terminal domain1 at 1 uM
[7] = molecular target: Tyrosine-protein kinase Fgr (Homo sapiens) (UniProt P09769); test: Inhibition of FGR at 1 uM; summary of the method: as §1
[8] = system: T3, Receptor-type tyrosine-protein kinase FLT3 (Homo sapiens), P36888 [D835H]; test: Inhibition of FLT3 D835H mutant at 1 uM; summary of the method: as §1
T3 sequence (whole entry): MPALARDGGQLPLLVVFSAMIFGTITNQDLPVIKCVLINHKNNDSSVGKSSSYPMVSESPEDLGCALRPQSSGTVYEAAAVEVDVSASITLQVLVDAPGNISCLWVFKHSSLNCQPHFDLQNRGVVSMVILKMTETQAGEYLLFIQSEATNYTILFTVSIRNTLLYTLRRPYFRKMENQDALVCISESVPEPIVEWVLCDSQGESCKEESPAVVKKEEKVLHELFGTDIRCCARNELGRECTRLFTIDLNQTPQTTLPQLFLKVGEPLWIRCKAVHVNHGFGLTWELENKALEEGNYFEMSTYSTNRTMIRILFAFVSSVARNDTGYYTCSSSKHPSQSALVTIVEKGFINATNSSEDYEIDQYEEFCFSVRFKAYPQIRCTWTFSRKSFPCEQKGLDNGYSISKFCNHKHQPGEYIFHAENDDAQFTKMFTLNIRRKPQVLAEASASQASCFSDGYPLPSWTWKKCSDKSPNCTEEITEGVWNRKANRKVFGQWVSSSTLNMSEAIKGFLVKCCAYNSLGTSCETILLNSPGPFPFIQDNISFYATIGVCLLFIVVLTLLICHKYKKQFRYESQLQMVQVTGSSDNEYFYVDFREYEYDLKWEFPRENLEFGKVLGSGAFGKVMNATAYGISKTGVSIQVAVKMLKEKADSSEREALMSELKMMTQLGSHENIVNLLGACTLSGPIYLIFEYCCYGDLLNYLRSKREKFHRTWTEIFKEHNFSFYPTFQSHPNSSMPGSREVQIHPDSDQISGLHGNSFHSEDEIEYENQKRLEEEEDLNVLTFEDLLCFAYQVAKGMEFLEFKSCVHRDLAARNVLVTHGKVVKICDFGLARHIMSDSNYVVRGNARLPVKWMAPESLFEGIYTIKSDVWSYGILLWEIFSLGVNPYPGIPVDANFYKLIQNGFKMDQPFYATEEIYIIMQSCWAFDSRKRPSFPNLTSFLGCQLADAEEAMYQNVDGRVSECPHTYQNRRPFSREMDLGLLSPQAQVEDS

Serine/threonine-protein kinase PAK 4 (Homo sapiens), sequence (O96013 whole entry, looked up): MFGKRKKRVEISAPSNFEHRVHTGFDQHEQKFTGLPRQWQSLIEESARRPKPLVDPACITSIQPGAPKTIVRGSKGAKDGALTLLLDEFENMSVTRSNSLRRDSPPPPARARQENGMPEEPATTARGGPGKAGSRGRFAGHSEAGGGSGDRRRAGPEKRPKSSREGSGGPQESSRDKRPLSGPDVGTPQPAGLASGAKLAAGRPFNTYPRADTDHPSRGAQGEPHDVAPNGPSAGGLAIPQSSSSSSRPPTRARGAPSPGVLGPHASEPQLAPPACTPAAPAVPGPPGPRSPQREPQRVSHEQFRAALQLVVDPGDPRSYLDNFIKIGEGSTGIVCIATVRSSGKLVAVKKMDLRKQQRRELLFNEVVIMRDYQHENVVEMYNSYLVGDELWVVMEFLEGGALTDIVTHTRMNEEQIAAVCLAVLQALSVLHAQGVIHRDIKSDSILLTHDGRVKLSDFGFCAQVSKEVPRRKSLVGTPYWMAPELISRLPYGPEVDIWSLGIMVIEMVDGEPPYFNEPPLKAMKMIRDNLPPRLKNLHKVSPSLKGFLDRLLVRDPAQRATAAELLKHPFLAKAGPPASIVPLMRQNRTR
Mitogen-activated protein kinase 8 (Homo sapiens), sequence (P45983 whole entry): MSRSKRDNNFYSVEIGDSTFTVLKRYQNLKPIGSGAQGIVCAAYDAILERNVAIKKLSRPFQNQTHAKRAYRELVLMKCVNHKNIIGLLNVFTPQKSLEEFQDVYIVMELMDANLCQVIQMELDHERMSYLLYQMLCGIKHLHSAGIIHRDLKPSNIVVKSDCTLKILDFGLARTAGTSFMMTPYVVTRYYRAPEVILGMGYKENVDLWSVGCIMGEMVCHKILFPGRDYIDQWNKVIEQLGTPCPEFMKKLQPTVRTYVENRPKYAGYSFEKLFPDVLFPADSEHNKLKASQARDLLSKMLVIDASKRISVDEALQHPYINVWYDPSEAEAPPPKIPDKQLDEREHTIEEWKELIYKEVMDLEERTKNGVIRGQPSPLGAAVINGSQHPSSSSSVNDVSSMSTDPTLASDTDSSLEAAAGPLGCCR
Ribosomal protein S6 kinase alpha-6 (Homo sapiens), sequence (Q9UK32 whole entry, the tested form may be a part): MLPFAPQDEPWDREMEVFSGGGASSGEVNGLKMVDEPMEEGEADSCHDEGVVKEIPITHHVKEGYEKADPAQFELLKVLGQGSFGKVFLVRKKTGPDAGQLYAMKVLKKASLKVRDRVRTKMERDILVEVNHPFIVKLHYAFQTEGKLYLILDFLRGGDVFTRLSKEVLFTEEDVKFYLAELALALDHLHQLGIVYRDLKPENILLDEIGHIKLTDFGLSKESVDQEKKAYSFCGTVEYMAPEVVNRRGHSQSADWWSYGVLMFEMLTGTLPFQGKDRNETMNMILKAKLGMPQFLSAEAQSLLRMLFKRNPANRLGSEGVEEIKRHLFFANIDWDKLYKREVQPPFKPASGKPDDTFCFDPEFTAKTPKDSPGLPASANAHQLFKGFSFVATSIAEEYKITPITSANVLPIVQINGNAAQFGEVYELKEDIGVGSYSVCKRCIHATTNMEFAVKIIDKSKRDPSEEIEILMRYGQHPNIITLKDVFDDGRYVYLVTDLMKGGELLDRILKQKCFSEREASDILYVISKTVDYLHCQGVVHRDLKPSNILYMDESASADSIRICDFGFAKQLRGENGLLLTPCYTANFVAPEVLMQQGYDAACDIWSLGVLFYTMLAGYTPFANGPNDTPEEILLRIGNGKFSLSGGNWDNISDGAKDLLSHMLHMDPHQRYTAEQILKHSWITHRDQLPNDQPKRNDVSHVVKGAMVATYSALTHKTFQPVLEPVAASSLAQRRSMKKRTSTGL
Cyclin-dependent kinase 17 (Homo sapiens), sequence (Q00537 whole entry, looked up, the tested form may be a part): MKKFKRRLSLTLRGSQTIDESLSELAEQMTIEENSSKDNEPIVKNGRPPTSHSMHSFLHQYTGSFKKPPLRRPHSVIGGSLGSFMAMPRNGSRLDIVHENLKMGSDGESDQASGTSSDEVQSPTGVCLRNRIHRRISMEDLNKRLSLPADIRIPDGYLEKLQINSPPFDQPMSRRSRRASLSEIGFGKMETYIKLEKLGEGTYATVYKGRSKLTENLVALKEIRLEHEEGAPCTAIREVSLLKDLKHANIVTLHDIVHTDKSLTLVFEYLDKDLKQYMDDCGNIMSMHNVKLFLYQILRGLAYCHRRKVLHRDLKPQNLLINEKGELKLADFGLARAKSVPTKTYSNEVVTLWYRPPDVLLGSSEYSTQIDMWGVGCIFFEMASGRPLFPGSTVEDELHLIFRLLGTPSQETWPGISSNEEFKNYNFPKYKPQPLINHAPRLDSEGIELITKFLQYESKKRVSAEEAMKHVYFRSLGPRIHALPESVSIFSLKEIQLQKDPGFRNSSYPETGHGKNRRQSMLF
Tyrosine-protein kinase Fgr (Homo sapiens), sequence (P09769 2-529 limits assumed): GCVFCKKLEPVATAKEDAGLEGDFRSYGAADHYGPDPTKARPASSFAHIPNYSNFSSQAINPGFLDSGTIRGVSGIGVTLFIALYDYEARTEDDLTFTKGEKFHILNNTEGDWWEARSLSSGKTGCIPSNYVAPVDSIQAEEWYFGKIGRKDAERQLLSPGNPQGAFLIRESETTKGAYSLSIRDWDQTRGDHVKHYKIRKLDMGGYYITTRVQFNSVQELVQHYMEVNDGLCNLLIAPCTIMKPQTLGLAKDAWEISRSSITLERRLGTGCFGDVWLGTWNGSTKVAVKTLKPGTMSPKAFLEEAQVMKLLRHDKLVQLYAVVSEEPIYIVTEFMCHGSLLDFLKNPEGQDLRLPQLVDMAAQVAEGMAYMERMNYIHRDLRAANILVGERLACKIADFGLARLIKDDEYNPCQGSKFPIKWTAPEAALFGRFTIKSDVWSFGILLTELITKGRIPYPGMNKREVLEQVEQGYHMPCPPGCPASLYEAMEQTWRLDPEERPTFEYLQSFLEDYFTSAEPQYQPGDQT

SMILES | inhibition [1] | inhibition [2] | inhibition [3] | inhibition [4] | inhibition [5] | inhibition [6] | inhibition [7] | inhibition [8]
CN1CCN(c2ccc(-c3cnc4c(c3)N(Cc3cc(Cl)ccc3C(F)(F)F)CCN4)cn2)CC1 | < 50% | < 50% | < 50% | < 50% | < 50% | < 50% | < 50% | 82%
COC1CCN(C(=O)c2ccc(-c3cnc4c(c3)N(Cc3cc(Cl)ccc3C(F)(F)F)CCN4)cc2)CC1 |  | < 50% | < 50% | < 50% |  | < 50% | < 50% | 77.2%
CC(=O)N1CCN(c2cc(-c3cnc4c(c3)N(Cc3cc(Cl)ccc3C(F)(F)F)CCN4)ccn2)CC1 | < 50% | < 50% | < 50% | < 50% | < 50% | < 50% | < 50% | 81%
CN1CCN(c2ccc(-c3cnc4c(c3)N(Cc3cc(F)ccc3F)CCN4)cn2)CC1 | < 50% | < 50% | < 50% | < 50% | < 50% | < 50% | < 50% | 72.5%
CN1CCN(c2ccc(-c3cnc4c(c3)N(Cc3c(F)ccc(F)c3Cl)CCN4)cn2)CC1 | < 50% | < 50% | < 50% | < 50% | < 50% | < 50% | < 50% | 73%

Other lines, results leading:

inhibition [1] | inhibition [2] | inhibition [3] | inhibition [4] | inhibition [5] | inhibition [6] | inhibition [7] | inhibition [8] | SMILES
 | < 50% | < 50% | < 50% |  | < 50% | < 50% | < 50% | O=C(O)c1ccc(-c2cnc3c(c2)N(Cc2cc(Cl)ccc2C(F)(F)F)CCN3)cc1
 | < 50% | < 50% | < 50% |  | < 50% | < 50% | 90.1% | O=C(c1ccc(-c2cnc3c(c2)N(Cc2cc(Cl)ccc2C(F)(F)F)CCN3)cc1)N1CCC(N2CCCC2)CC1
< 50% | < 50% | < 50% | < 50% | < 50% | < 50% | < 50% | 93% | FC(F)(F)c1ccc(Cl)cc1CN1CCNc2ncc(-c3ccnc(N4CCNCC4)c3)cc21
 | < 50% | < 50% | < 50% |  | < 50% | < 50% | < 50% | O=C(c1ccc(-c2cnc3c(c2)N(Cc2cc(Cl)ccc2C(F)(F)F)CCN3)cc1)N1CCCCC1
< 50% | < 50% | < 50% | < 50% | < 50% | < 50% | < 50% | 80% | CN1CCN(c2ccc(-c3cnc4c(c3)N(Cc3cc(Cl)ccc3Cl)CCN4)cn2)CC1
